Experimental data reported in ChEMBL document CHEMBL1269007, “Synthesis and biological evaluation of Apogossypolone derivatives as pan-active inhibitors of antiapoptotic B-cell lymphoma/leukemia-2 (Bcl-2) family proteins” (J Med Chem, 2010).
Several values for one entry are separate records, joined by “and”; a condition that tells them apart may be missing. Identical values can stand only once. Activity calls are given as the source filed them. The rule behind the calls is not given here.

Columns and labels:
Mus musculus [1] = experiment: Toxicity in human PPC1 cells xenografted nude mouse assessed as mortality at 25 mg/kg, ip administered weekly 3 times; assay type: organism-based, PPC-1; set-up: dose 25 mg/kg, route intraperitoneal; conditions: in vivo
In short: (§1)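 PPC-1 flank xenografts (5×10^6 cells s.c.) in female 6-week-old nude mice, size-matched at 200 mm³, 6 per group. Compound given i.p. three times in the first week in ethanol:Cremophor EL:saline 10:10:80 (500 μL); controls got saline. Survival and body weight monitored during week 1.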

[2] = biological target: Induced myeloid leukemia cell differentiation protein Mcl-1 (Homo sapiens, UniProt Q07820); experiment: Displacement of FITC-Bim BH3 peptide from Mcl-1 after 10 mins by fluorescence polarization assay
Mus musculus [3] = experiment: Toxicity in human Bcl2 expressing B6 transgenic BALB/c mouse assessed as mortality at 30 umol/kg, ip administered as single dose after 24 hrs; assay type: organism-based; conditions: in vivo
In short: (§2)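 Age- and sex-matched B6 Bcl2 transgenic mice (human BCL-2/IgH minigene on Balb/c background, no aggressive lymphoma yet) given a single i.p. injection of compound in 500 μL ethanol:Cremophor EL:saline 10:10:80. Controls received vehicle. Animals sacrificed at 24 h with Avertin; spleen removed and weighed.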

[4] = biological target: Apoptosis regulator Bcl-2 (Homo sapiens, UniProt P10415); experiment: Displacement of FITC-Bim BH3 peptide from Bcl-2 after 10 mins by fluorescence polarization assay
[5] = Metabolic stability of the compound in rat plasma after 40 mins; assay type: ADME, cell-free; conditions: read-out: Stability
Mus musculus [6] = experiment: Toxicity in human Bcl2 expressing B6 transgenic BALB/c mouse assessed as mortality at 60 umol/kg, ip administered as single dose after 24 hrs; assay type: organism-based; conditions: in vivo; in short: as §2
Bcl-2-related protein A1 = biological target: T1, Bcl-2-related protein A1 (Homo sapiens, UniProt Q16548); experiment: Displacement of F-BakBH3 from Bfl-1 after 30 mins by fluorescence polarization assay
T1 sequence (Q16548 whole entry): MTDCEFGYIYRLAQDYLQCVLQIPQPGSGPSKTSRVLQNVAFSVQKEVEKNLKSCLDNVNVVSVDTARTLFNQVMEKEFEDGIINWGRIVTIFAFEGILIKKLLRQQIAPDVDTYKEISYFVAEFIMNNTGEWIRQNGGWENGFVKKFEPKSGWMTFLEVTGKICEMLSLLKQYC

Mus musculus [7] = experiment: Reduction of spleen weight in human Bcl2 expressing B6 transgenic BALB/c mouse at 30 umol/kg, ip administered as single dose after 24 hrs; assay type: functional; set-up: scale not given: the % may be the effect or the level left
Bcl-2-like protein 1 [8] = biological target: T2, Bcl-2-like protein 1 (Homo sapiens, UniProt Q07817); experiment: Displacement of F-BakBH3 from Bcl-xL after 30 mins by fluorescence polarization assay
In short: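 GST-Bcl-XL ΔTM (100 nM) preincubated with varying compound concentrations in PBS pH 7.4 for 10 min at room temperature. FITC-labelled Bak BH3 peptide (2.5 μL of 100 nM stock) then added. Polarization read at 480/535 nm after 30 min at room temperature. Wild-type and mutant Bak BH3 peptides served as plate controls. IC50 from sigmoidal dose-response fit; mean of three independent experiments ± SE.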

Bcl-2-like protein 1 [9] = biological target: T2, Bcl-2-like protein 1; experiment: Binding affinity Bcl-xL at 200 uM by one-dimensional 1H nuclear magnetic resonance spectroscopy
[10] = Metabolic stability of the compound in rat microsomes after 40 mins; assay type: ADME, Microsome; conditions: read-out: Stability
Mus musculus [11] = experiment: Reduction of spleen weight in ip dosed human Bcl2 expressing B6 transgenic BALB/c mouse administered as single dose after 24 hrs; assay type: functional, organism-based
Bcl-2-like protein 1 [12] = biological target: T2, Bcl-2-like protein 1; experiment: Binding affinity Bcl-xL by isothermal titration calorimetry assay
Mus musculus [13] = experiment: Toxicity in human PPC1 cells xenografted nude mouse assessed as weight loss at 50 mg/kg, ip administered weekly 3 times; assay type: organism-based, PPC-1; set-up: dose 50 mg/kg, route intraperitoneal; conditions: in vivo
In short: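 Nude mice carrying subcutaneous flank xenografts (5×10^6 cells), size-matched at 200 mm³, 6 per group. Dosed intraperitoneally in ethanol:Cremophor EL:saline 10:10:80, three times in week 1, twice in week 2, once in week 3; saline controls. Body weight followed over treatment and reported as average percentage loss.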

Homo sapiens = species on record: Homo sapiens; experiment: Induction of apoptosis in human CLL after 24 hrs by annexin V-FITC and propidium iodide staining; assay type: functional
In short: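 Freshly isolated primary leukaemic cells from CLL patients cultured in RPMI 1640 with 10% FBS and penicillin/streptomycin with various compound concentrations for 1 day. Annexin V-FITC/propidium iodide staining read by flow cytometry; annexin-V-negative, PI-negative cells counted as viable; LD50 derived from dose-response.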

BP3 = experiment: Induction of apoptosis in human BP3 cells expressing high level of Bfl-1 and Mcl-1 after 24 hrs by annexin V-FITC and propidium iodide staining; assay type: functional, cell-based
PPC-1 [14] = experiment: Antitumor activity against human PPC1 cells xenografted in nude mouse assessed as tumor regression at 50 mg/kg, ip administered 5 times measured on after 2 weeks relative to control; assay type: functional; conditions: route intraperitoneal
In short: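 Female 6-week-old nude mice injected s.c. in the flank with 5×10^6 PPC-1 cells in 0.2 ml PBS; size-matched at 200 mm³, 6 per group. Compound given i.p. in ethanol:Cremophor EL:saline 10:10:80 (500 μL), three times in week 1, twice in week 2, once in week 3; controls got saline. Caliper volume (length × width²/2) 2–3 times weekly; T/C% = mean treated volume / mean control volume.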

Mus musculus [15] = experiment: Reduction of spleen weight in human Bcl2 expressing B6 transgenic BALB/c mouse at 60 umol/kg, ip administered as single dose after 24 hrs; assay type: functional; set-up: scale not given: the % may be the effect or the level left
Mus musculus [16] = experiment: Toxicity in human Bcl2 expressing B6 transgenic BALB/c mouse assessed as weight loss up to 120 umol/kg, ip administered as single dose after 24 hrs; assay type: organism-based; conditions: in vivo
PPC-1 [17] = experiment: Antitumor activity against human PPC1 cells xenografted in nude mouse assessed as tumor regression at 50 mg/kg, ip administered weekly 3 times; assay type: functional, organism-based; set-up: dose 50 mg/kg
In short: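 Female 6-week-old nude mice given 5×10^6 cells in 0.2 ml PBS subcutaneously in the flank; tumours size-matched at 200 mm³, 6 mice/group. Intraperitoneal injections in ethanol:Cremophor EL:saline 10:10:80 (500 μL), three times week 1, twice week 2, once week 3; controls received saline. Caliper volume (length×width²/2) two to three times weekly; T/C% = mean treated/mean control volume.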

Mus musculus [18] = experiment: Reduction of spleen weight in human Bcl2 expressing B6 transgenic BALB/c mouse at 60 umol/kg, ip administered as single dose after 24 hrs relative to control; assay type: functional; set-up: scale not given: the % may be the effect or the level left
RS4-11 = experiment: Induction of apoptosis in human RS4:11 cells expressing high level of Bcl-2 and Bcl-xL after 24 hrs by annexin V-FITC and propidium iodide staining; assay type: functional, cell-based
Mus musculus [19] = experiment: Toxicity in human PPC1 cells xenografted nude mouse assessed as mortality at 50 mg/kg, ip administered weekly 3 times; assay type: organism-based, PPC-1; set-up: dose 50 mg/kg, route intraperitoneal; conditions: in vivo; in short: as §1
Mus musculus [20] = experiment: Toxicity in human Bcl2 expressing B6 transgenic BALB/c mouse up to 120 umol/kg, ip administered as single dose after 24 hrs; assay type: organism-based; conditions: in vivo
In short: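 B6 Bcl-2 transgenic Balb/c mice, age- and sex-matched, given one intraperitoneal dose (60 or 120 μmol/kg, also 30 μmol/kg) in ethanol:Cremophor EL:saline 10:10:80, 500 μL; survival and signs of toxicity observed over 24 h before sacrifice.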

Chain of Apoptosis regulator Bcl-2 (P10415 whole entry): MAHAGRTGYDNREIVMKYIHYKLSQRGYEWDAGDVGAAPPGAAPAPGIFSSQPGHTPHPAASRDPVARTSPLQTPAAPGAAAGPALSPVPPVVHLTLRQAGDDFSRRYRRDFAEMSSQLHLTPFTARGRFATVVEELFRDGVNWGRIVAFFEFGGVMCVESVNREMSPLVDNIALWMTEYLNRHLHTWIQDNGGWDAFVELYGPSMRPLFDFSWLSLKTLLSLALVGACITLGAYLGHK
Chain of Induced myeloid leukemia cell differentiation protein Mcl-1 (Q07820 whole entry): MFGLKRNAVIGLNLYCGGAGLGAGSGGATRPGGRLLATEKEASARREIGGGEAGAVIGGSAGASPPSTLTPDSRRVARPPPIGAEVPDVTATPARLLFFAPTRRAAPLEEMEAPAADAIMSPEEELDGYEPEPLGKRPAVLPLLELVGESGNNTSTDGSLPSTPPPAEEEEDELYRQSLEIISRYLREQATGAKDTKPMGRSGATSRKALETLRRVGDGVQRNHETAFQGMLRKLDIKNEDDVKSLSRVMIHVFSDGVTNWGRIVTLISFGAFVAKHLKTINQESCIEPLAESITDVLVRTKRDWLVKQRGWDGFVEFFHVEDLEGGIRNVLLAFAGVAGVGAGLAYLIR
T2 sequence (Q07817 whole entry): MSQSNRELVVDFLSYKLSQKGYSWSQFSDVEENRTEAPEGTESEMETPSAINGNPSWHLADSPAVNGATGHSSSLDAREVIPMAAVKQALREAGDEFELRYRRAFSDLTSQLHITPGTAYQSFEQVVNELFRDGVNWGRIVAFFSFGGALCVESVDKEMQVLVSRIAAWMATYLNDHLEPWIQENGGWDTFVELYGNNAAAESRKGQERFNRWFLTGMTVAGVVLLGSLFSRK

SMILES | IC50 [2] | Ki [2] | IC50 [4] | Ki [4] | remaining at 40 min [5] | Ki (Bcl-2-related protein A1) | IC50 (Bcl-2-like protein 1 [8]) | Ki (Bcl-2-like protein 1 [8]) | Activity (Bcl-2-like protein 1 [9]) | Activity (Mus musculus [11]) | Kd (Bcl-2-like protein 1 [12]) | Activity (Mus musculus [13]) | LD50 (Homo sapiens) | Activity (BP3) | Activity (PPC-1 [14]) | Activity (Mus musculus [15]) | Activity (PPC-1 [17]) | Activity (RS4-11) | also measured
CC1=C(C2=C(C)C(=O)c3c(cc(O)c(O)c3Cc3ccccc3)C2=O)C(=O)c2cc(O)c(O)c(Cc3ccccc3)c2C1=O | 0.24 µM | 0.16 µM | 0.29 µM | 0.19 µM | 95% | 0.43 µM | 0.34 µM | 0.23 µM | Active | Dose-dependent effect | 0.45 µM |  |  |  |  |  |  |  | Activity (Mus musculus [1]): Toxic; Activity (Mus musculus [3]): Non-toxic; Activity (Mus musculus [6]): Toxic; IC50 (Bcl-2-related protein A1): 0.65 µM; Activity (Mus musculus [7]): 86%; remaining at 40 min [10]: 91%
CC1=C(C2=C(C)C(=O)c3c(cc(O)c(O)c3CCc3ccc(C)cc3)C2=O)C(=O)c2cc(O)c(O)c(CCc3ccc(C)cc3)c2C1=O | 2.05 µM | 1.37 µM | 3.12 µM | 2.08 µM | 86% |  | 3.1 µM | 2.07 µM | Active | Dose-dependent effect | 2.5 µM | 5% and 6.8% | 10 µM | Dose-dependent effect | 33% | 30% | Active | Dose-dependent effect | Activity (Homo sapiens): Dose-dependent effect; Activity (Mus musculus [16]): 5%; Activity (Mus musculus [18]): 60%; Activity (Mus musculus [19]): Non-toxic; Activity (Mus musculus [20]): Non-toxic
CC1=C(C2=C(C)C(=O)c3c(cc(O)c(O)c3C(C)C)C2=O)C(=O)c2cc(O)c(O)c(C(C)C)c2C1=O |  | 0.43 µM |  | 0.25 µM | 77% | 1.47 µM |  | 0.42 µM | Active | Dose-dependent effect |  | 9.3% | > 30 µM | Dose-dependent effect | 65% | 20% | Active | Dose-dependent effect | 
